# Screening results: PubChem, Broad Institute
# EWS-Fli block: inhibitors of EWS/Fli oncoprotein transcriptional activity; inhibition, % at 12.6 µM; A673 NR0B1-luciferase reporter, viability-normalised; actives 0.67% (n = 350,000);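 active means mean inhibition of at least 50% after viability correction, with every replicate also passing that limit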;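 further: firefly luciferase signal divided by Alamar Blue viability fluorescence both relative to DMSO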
# aSyn 5UTR inh: MLPCN primary screen, SNCA 5' untranslated region; alpha-synuclein 5'UTR reporter, inhibitor activity; inhibition, % (tested at 7.5 µM); actives 0.82% (n = 300,000); in the data active means inhibition above about 60%;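 further: H4 neuroglioblastoma cells stably carrying SNCA 5'UTR luciferase fusion; 0% = DMSO wells and 100% = positive control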
# Shn3 inh set2: inhibitors of Schnurri-3 3'UTR reporter in osteoblasts; AID 588674; inhibition, % at 12.5 µM; actives 0.52% (n = 360,000); Clone20 osteoblast Shn3 3'UTR firefly luciferase, 24 h;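 active means mean inhibition of at least 75% with every replicate also reaching 75%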;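 further: 0% = median of neutral control wells and 100% = pilot-screen positive control compound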
# LMP1 NFkB inh: inhibitors of Epstein-Barr LMP1-induced NF-kappaB reporter; LMP1-induced NF-kappaB luciferase reporter cells, luminescence; inhibition, % at 12.5 µM; actives 0.69% (n = 350,000); in the data active means inhibition above about 41%;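 further: 0% = neutral control wells and 100% = reference inhibitor control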
# PAX8 reporter: PAX8 transcriptional activity inhibition; RMG-I TPO-luciferase reporter, SteadyGlo, 24 h; inhibition, % at 12.6 µM; actives 1.2% (n = 360,000); AID 652154;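 active means mean replicate inhibition at least 60% with every replicate also reaching 60%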;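 further: luciferase light reporting Pax8 driven TPO promoter activity; plate controls were median of neutral control wells for no effect and mitoxantrone controls for full effect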
# FN deposition inh: fibronectin deposition inhibition | AH1F fibroblasts, Alexa488-fibronectin deposition fluorescence, overnight | inhibition, % at 12.6 µM | actives 0.086% (n = 350,000);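 active means mean inhibition across replicates of 30% or more, regardless of how many single replicates reach that level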;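 further: positive control wells lacked labelled fibronectin entirely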
#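 Measured by – fluorescence 485/525 nm · System – AH1F fibroblast monolayer, labelled fibronectin deposition · Amount – 10000 cells per well · Buffer or medium – serum-reduced DMEM (2% serum) · Doses – single dose, pinned · Also added – fluorescent fibronectin at 24 nM final · Schedule – 1 h cell attachment, overnight exposure to compound and label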
# * marks the source's active call; other numbers are inactive results; x = not tested or not shown; ! = repeats disagree. Rows were chosen to be rich in hits. Some 2.1% of all compounds tested hit in one or more screens of this group.
SMILES,EWS-Fli block,aSyn 5UTR inh,Shn3 inh set2,LMP1 NFkB inh,PAX8 reporter,FN deposition inh
CCN1CCN(Cc2ccc(NC(=O)c3ccc(C)c(NC(=O)c4cncc(-c5cccs5)c4)c3)cc2C(F)(F)F)CC1,x,x,88.3*,71.0*,x,x
O=C(NC1CCCCC1)c1n[nH]c2c1CCCCC2,78.6*,x,47.9,53.7*,54.7,2.4
O=C(Cc1ccccn1)NCC[C@@H]1CC[C@@H](NC(=O)Nc2ccc(C(F)(F)F)cc2)[C@@H](CO)O1,-13.9,x,x,x,68.7*,10.2
NC(=S)NN=Cc1nccc2c(C(F)(F)C(F)(F)C(F)(F)F)cccc12,37.2,x,82.8,82.3*,74.9*,12.7
O=C(c1ccc(F)cc1)N1C[C@@H]2N[C@H](C1)C2c1ccc(-c2ccc(F)cc2)cc1 (stereo partly specified),0.2,x,x,x,83.6*!,-3.0
CSc1ccccc1NC(=O)CN1CCCCC1C (stereo unspecified),2.4,-4.6,-0.1,54.9*,-12.2,-3.2
COc1ccc(/C=N/Nc2cc(C)nc3ccc(OC)cc23)c(OC)c1,66.5*,116.6*,96.3*,70.2*,87.1*,-3.0
COc1ccc(Nc2oc(COc3ccc(C)cc3)nc2C#N)cc1,x,67.9*,-2.1,19.8,x,-16.8
C=C1C(=O)O[C@@H]2[C@H]1CC[C@H](C)[C@]1(O)CCC(=O)[C@@]21C,-9.5,-2.5,-15.1,16.3,89.5*,3.1
CCC(C)N1CCN(C(=O)C2CCN(S(=O)(=O)c3c(C)noc3/C=C/c3ccco3)CC2)CC1 (stereo unspecified),8.1,2.8,-14.3,-2.5,70.4*,-0.4
CCn1nc(C(=O)Nc2nc(-c3ccccn3)cs2)c2ccccc2c1=O,2.8,x,78.7,42.0*,11.3,9.0
C[C@H](CO)N1C[C@H](C)[C@H](CN(C)Cc2cccc(F)c2)Oc2ncc(C#CCc3ccccc3)cc2C1=O,11.7,x,x,x,x,-9.8
C[C@@H]1CN([C@@H](C)CO)C(=O)c2cc(NS(=O)(=O)c3ccc(Cl)cc3)ccc2O[C@@H](C)CCCCO[C@H]1CN(C)Cc1ccccc1,5.7,x,x,x,0.3,-3.9
COc1ccc2cc1Oc1ccc(cc1)C[C@H]1c3c(cc(OC)c4c3Oc3c(ccc5c3[C@H](C2)N(C)CC5)O4)CCN1C,x,x,-33.4,-15.2,x,x
CO[C@H]1CN(C)C(=O)c2ccc(NC(=O)c3ccccc3)cc2OC[C@@H](C)N(C(C)=O)C[C@@H]1C,-7.8,x,x,x,x,1.3
C[C@@H]1CN([C@H](C)CO)C(=O)c2cc(NC(=O)Nc3ccc(C(F)(F)F)cc3)ccc2O[C@@H](C)CCCCO[C@@H]1CN(C)C(=O)Cc1ccccc1,-3.6,x,x,x,71.9*,x
Cn1cnnc1SCC(=O)n1c2ccccc2c2ccccc21,x,13.4,-7.0,45.8*,x,x
CCOC(=O)[C@]12CCCC=C1N(Cc1ccccc1)C(=O)[C@H](CC(=O)N1CCN(C(=O)c3ccco3)CC1)C2,-8.2,x,x,x,70.6*,-0.4
Cc1ccc(C(=O)Nc2cccc(C(=O)O)c2)cc1S(=O)(=O)N1CCCCC1,x,x,2.5,44.1*,x,x
Oc1c(C(c2ccccc2)N2CCOCC2)ccc2ccccc12 (stereo unspecified),0.2,x,10.9,-0.7,86.7*,4.6
O=C(c1ccccn1)N1C[C@H]2[C@@H](c3ccccc31)[C@@H](CO)N2C(=O)C1CCOCC1,-52.2,x,x,x,-5.5,x
C[C@@H]1CN([C@H](C)CO)C(=O)c2cc(-c3cccnc3)cnc2O[C@@H]1CN(C)C(=O)C1CCCCC1,-5.6,x,x,x,x,x
COc1ccc(/C=N/NC(=O)c2cccc(NC(C)=O)c2)c(OC)c1,3.7,23.2,-3.4,-2.4,17.0,-13.6
COC(=O)[C@]12CCCCC=C1N(Cc1cccc3ccccc13)C(=O)[C@H](CC(=O)N1CCN(C(=O)c3ccco3)CC1)C2,0.0,x,x,x,92.4*,-2.7
NC(=O)[C@H]1CC2(CC(c3cccc(NC(=O)COc4ccc(Cl)cc4)c3)=NO2)CN1C(=O)Cc1ccc([N+](=O)[O-])cc1 (stereo partly specified),12.5,-8.6,67.5,26.0,76.0*,-7.1
SMILES,EWS-Fli block,aSyn 5UTR inh,Shn3 inh set2,LMP1 NFkB inh,PAX8 reporter,FN deposition inh
CCN(CC)c1ccc(C2=NNC(=O)CC2C)cc1[N+](=O)[O-] (stereo unspecified),x,98.5*,1.2,10.7,x,-3.9
Cn1/c(=N/NC(=O)c2ccccc2Br)sc2ccccc21,-74.7,-75.1,-74.0,48.6*,-120.1,2.3
CCCNC(=O)N1[C@H](CNC(=O)CC)[C@@H](c2ccc(C3=CCCC3)cc2)[C@@H]1CO,8.2,x,x,x,-11.1,-7.3
CO[C@H]1CN(C)C(=O)c2cc(NC(=O)c3ccccc3F)ccc2OC[C@@H](C)N(C)C[C@@H]1C,-12.2,x,x,x,4.6,-7.4
O=C(CSc1nc2ncc(Cl)cc2[nH]1)c1c[nH]c2ccccc12,4.6,22.0,-10.3,-8.8,22.0,33.2*
CC1=CC(C)(C)N(S(=O)(=O)c2ccc(C)cc2)c2cc(C)ccc21,x,52.2,24.9,16.6,x,x
CN(C)c1ccc(C(=O)c2ccc(N(C)C)c3ccccc23)cc1,x,89.0*,2.8,-5.5,x,x
CC1(C)CC(N2CCCC2)=CC(=[N+]2CCCCCC2)C1,2.6,-2.0,83.7,8.4,79.3*,x
O=C(Nc1ccc(S(=O)(=O)NC2=NCCCCC2)cc1)c1ccc([N+](=O)[O-])s1,59.4*,-65.5,10.9,3.1,94.8*,0.3
Cc1ccc(C(=O)O/N=C/c2c(N3CCOCC3)n(C)c3ccccc23)cc1,x,77.4*,-12.0,-11.0,-27.8,11.6
CC(C)CC#Cc1ccc2c(c1)O[C@H](CN(C)CC1CCOCC1)[C@H](C)CN([C@H](C)CO)S2(=O)=O,14.4,x,x,x,x,x
C=C1C(=O)O[C@H]2[C@H]1[C@@H](O)CC(=C)[C@@H]1CC(=O)[C@@H](C)[C@H]21,x,6.4,72.9,39.0,x,x
O=C1NC[C@H](c2ccccc2)OC(=O)[C@@H](Cc2ccc(F)cc2)C/C=C\C[C@H]1CC(=O)N(CCO)Cc1ccccc1,18.8,x,27.2,6.9,85.9*,-8.1
O=C(CCS(=O)(=O)c1ccc(F)cc1)Nc1nccs1,-2.4,x,17.6,8.7,38.6,-10.0
O=C(c1cccc(F)c1)N1CCCCN2[C@H](C1)[C@H](c1ccc(-c3ccc(F)cc3)cc1)[C@@H]2CO,-6.9,x,x,x,-4.1,x
CC1CCCC(NC(=O)COC(=O)c2ccccc2Sc2ccccc2C#N)C1C (stereo unspecified),2.1,5.5,-10.7,5.8,132.7*,7.4
C[C@H](CO)N1C[C@H](C)[C@@H](CN(C)S(=O)(=O)c2ccc(F)cc2)Oc2ccc(NC(=O)Nc3ccc(C(F)(F)F)cc3)cc2CC1=O,-5.9,x,x,x,-31.0,x
CO[C@H]1CN(C)C(=O)c2ccc(NC(=O)Cc3ccccc3)cc2OC[C@@H](C)N(C)C[C@H]1C,-6.1,x,x,x,1.8,12.8
C[C@@H]1CCCCO[C@@H](CN(C)S(=O)(=O)c2ccccc2)[C@H](C)CN([C@H](C)CO)C(=O)c2cc(NC(=O)Nc3ccc(F)cc3)ccc2O1,15.5,x,x,x,73.2*,x
CC(=O)OC(C)(C)/C=C/C(=O)[C@](C)(O)C1[C@H](O)C[C@@]2(C)C3CC=C4C(C=C(O[C@@H]5O[C@H](CO)[C@@H](O)[C@H](O)[C@H]5O)C(=O)C4(C)C)[C@]3(C)C(=O)C[C@]12C (stereo partly specified),-9.5,x,15.2,-7.4,101.7*,24.0
C[C@@H]1CCCCO[C@H](CN(C)C(=O)CCC(F)(F)F)[C@H](C)CN([C@H](C)CO)C(=O)c2cc(NS(=O)(=O)c3cccs3)ccc2O1,-0.1,x,x,x,18.5,x
